# Measurements: ChEMBL document CHEMBL4842360, “Discovery of a Bicyclic Peptidyl Pan-Ras Inhibitor” (J Med Chem, 2021)
# Calls of active or inactive are those of the source. The calls are words filed in the database; no cut-off is given here. Numbered stars: 1 amine (or outer) side, 2 acyl side, 3 side chain; on linkers, the order of the positions; unused ones are H or OH. Bridge positions count the residues as written; N and C are the ends. Square brackets hold non-standard residues; d marks the D form. Peptide text beside a SMILES is read from it. Trimesoyl = O=C(c1cc(C(=O)[*:2])cc(C(=O)[*:3])c1)[*:1]; d2Nal = N[C@H](Cc1ccc2ccccc2c1)C(=O)O; Phg = N[C@H](C(=O)O)c1ccccc1; Orn = NCCC[C@H](N)C(=O)O; Dap = NC[C@H](N)C(=O)O
# Legend:
# [1] = biological target: Albumin (Bos taurus, UniProt P02769); test: Binding affinity to bovine serum albumin; assay type: ADME
# Chain of Albumin (P02769 whole entry): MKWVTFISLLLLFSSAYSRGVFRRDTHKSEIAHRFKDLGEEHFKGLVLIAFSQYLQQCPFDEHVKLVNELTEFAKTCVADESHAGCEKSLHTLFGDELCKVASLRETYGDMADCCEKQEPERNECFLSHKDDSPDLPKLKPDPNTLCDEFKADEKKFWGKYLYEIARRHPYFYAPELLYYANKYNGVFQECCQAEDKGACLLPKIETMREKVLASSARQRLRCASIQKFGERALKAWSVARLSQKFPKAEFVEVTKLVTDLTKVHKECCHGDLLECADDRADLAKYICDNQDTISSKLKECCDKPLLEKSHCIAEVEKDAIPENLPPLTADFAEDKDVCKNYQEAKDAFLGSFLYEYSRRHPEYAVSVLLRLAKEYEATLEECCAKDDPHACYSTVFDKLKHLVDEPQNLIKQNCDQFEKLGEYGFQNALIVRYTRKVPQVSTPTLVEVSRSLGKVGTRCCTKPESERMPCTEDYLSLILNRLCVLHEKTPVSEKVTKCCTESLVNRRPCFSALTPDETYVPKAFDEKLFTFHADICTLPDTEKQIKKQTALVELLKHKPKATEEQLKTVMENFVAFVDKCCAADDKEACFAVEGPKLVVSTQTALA
# In short: (§1)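 Fluorescein-labeled peptide (100 nM) incubated 1 h at RT with varying concentrations of control protein (BSA, GST-RBD, PNP, PTP1B or MDM2). KD derived from fluorescence polarization titration curves.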
# [2] = biological target: T1, Purine nucleoside phosphorylase (Homo sapiens) (UniProt P00491); test: Binding affinity to purine nucleoside phosphorylase (unknown origin); in short: as §1
# T1 sequence (whole entry): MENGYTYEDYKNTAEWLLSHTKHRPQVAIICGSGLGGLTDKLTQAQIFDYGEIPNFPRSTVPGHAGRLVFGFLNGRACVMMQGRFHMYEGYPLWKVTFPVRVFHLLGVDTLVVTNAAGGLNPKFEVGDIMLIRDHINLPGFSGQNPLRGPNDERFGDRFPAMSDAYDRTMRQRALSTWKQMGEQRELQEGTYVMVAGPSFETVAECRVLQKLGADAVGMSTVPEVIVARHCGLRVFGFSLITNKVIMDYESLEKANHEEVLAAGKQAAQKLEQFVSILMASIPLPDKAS
# [3] = biological target: T2, Tyrosine-protein phosphatase non-receptor type 1 (Homo sapiens) (UniProt P18031); test: Binding affinity to PTP1B (unknown origin); in short: as §1
# T2 sequence (whole entry): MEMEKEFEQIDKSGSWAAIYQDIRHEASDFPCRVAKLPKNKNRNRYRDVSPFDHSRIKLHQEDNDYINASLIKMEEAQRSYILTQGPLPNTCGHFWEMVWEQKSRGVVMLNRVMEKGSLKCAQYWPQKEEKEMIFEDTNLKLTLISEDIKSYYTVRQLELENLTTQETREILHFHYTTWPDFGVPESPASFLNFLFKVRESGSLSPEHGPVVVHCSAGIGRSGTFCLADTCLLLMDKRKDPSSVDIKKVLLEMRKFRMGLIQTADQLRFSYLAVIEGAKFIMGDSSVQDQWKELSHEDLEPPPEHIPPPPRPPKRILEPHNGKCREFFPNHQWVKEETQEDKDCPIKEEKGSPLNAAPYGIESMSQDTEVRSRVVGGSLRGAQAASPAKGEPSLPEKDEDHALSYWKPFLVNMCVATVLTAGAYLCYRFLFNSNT
# [4] = biological target: E3 ubiquitin-protein ligase Mdm2 (Homo sapiens) (UniProt Q00987); test: Binding affinity to MDM2 (unknown origin); in short: as §1
# Chain of E3 ubiquitin-protein ligase Mdm2 (Homo sapiens) (Q00987 whole entry, looked up): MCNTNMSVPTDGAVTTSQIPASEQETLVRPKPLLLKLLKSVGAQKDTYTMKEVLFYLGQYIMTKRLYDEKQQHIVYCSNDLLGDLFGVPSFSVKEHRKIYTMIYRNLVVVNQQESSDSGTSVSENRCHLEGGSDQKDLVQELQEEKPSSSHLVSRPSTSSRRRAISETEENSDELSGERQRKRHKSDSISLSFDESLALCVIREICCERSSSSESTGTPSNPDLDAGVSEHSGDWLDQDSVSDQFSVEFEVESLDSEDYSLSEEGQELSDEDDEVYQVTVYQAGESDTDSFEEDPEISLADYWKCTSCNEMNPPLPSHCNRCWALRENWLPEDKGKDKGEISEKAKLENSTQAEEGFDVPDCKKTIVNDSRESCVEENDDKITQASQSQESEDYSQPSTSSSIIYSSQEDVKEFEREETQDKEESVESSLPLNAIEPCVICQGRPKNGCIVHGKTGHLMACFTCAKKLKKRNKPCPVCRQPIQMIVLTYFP
# [5] = Drug localization in human HeLa cells assessed as mean fluorescence intensity at 5 uM incubated for 2 hrs in presence of 1% FBS by flow cytometry relative to CPP12; assay type: ADME, cell-based
# In short: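 HeLa cells treated with 5 μM fluorescein-labeled peptide and analysed by flow cytometry. Mean fluorescence intensity expressed relative to FITC-labeled CPP12 (100%).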
# [6] = Drug distribution in human HeLa cells assessed as diffuse fluorescence throughout the entire cell volume at 5 uM incubated for 2 hrs by live-cell confocal microscopy; assay type: ADME, cell-based
# In short: (§2)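 HeLa, H358 or A549 cells treated with 5 μM fluorescein-labeled peptide for 2 h, then imaged by live-cell confocal microscopy for intracellular fluorescence pattern.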
# [7] = Drug distribution in human HeLa cells assessed as fluorescent puncta in cytoplasmic region at 5 uM incubated for 2 hrs by live-cell confocal microscopy; assay type: ADME, cell-based; in short: as §2
# [8] = Drug distribution in human A549 cells assessed as diffuse fluorescence throughout the entire cell volume at 5 uM incubated for 2 hrs by live-cell confocal microscopy; assay type: ADME, cell-based; settings: a549, 2 h; in short: as §2
# [9] = Drug distribution in human A549 cells assessed as fluorescent puncta in cytoplasmic region at 5 uM incubated for 2 hrs by live-cell confocal microscopy; assay type: ADME, cell-based; settings: a549, 2 h; in short: as §2
# [10] = Drug distribution in human A549 cells assessed as accumulation in plasma membrane at 5 uM incubated for 2 hrs by live-cell confocal microscopy; assay type: ADME, cell membranes; settings: a549, 2 h; in short: as §2
# [11] = test system: A549; test: Antiproliferative activity against human A549 cells harboring KRAS G12S mutant incubated for 96 hrs by CellTiter-Glo2 assay; assay type: functional, cell-based; settings: A549, 96 h
# In short: (§3)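 Cells plated at 5,000/well, grown overnight, then exposed to serially diluted peptide (0–40 μM) in medium with 10% FBS for 96 h at 37 °C, 5% CO2. Viability read by CellTiter-Glo 2.0 luminescence after 15 min at RT.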
# [12] = test system: NIH3T3; test: Cytotoxicity against mouse NIH3T3 cells incubated for 96 hrs by CellTiter-Glo2 assay; assay type: cell-based; settings: NIH3T3, 96 h; in short: as §3
# [13] = test system: HEK-293T; test: Cytotoxicity against HEK293T cells incubated for 96 hrs by CellTiter-Glo2 assay; assay type: cell-based; settings: Homo sapiens; in short: as §3
# [14] = test system: NCI-H358; test: Induction of apoptosis in human NCI-H358 cells assessed as early apoptotic cells at 1 uM incubated for 24 hrs by Alexa Fluor 488 annexin V/propidium iodide staining based assay (reference value: 3.05%); assay type: functional
# [15] = test system: NCI-H358; test: Induction of apoptosis in human NCI-H358 cells assessed as necrotic cells at 1 uM incubated for 24 hrs by Alexa Fluor 488 annexin V/propidium iodide staining based assay (reference value: 0.699%); assay type: functional
# [16] = test system: NCI-H358; test: Induction of apoptosis in human NCI-H358 cells assessed as live cells at 5 uM incubated for 24 hrs by Alexa Fluor 488 annexin V/propidium iodide staining based assay (reference value: 87%); assay type: functional
# [17] = test system: NCI-H358; test: Induction of apoptosis in human NCI-H358 cells assessed as necrotic cells at 5 uM incubated for 24 hrs by Alexa Fluor 488 annexin V/propidium iodide staining based assay (reference value: 0.699%); assay type: functional
# [18] = test system: NCI-H358; test: Induction of apoptosis in human NCI-H358 cells assessed as live cells at 10 uM incubated for 24 hrs by Alexa Fluor 488 annexin V/propidium iodide staining based assay (reference value: 87%); assay type: functional
# [19] = test system: NCI-H358; test: Induction of apoptosis in human NCI-H358 cells assessed as early apoptotic cells at 10 uM incubated for 24 hrs by Alexa Fluor 488 annexin V/propidium iodide staining based assay (reference value: 3.05%); assay type: functional
# [20] = test system: NCI-H358; test: Induction of apoptosis in human NCI-H358 cells assessed as late apoptotic cells at 10 uM incubated for 24 hrs by Alexa Fluor 488 annexin V/propidium iodide staining based assay (reference value: […]); assay type: functional
# [21] = test system: NCI-H358; test: Induction of membrane disruption in human H358 cells assessed as LDH release up to 20 uM incubated for 45 mins by absorbance method; assay type: functional, cell-based; settings: dose microM <=20, time […]
# [22] = test system: A549; test: Antitumor activity against human A549 cells xenografted in mouse assessed as average tumor volume at 5 mg/kg, iv administered for 9 days measured every other day (reference value: 100 mm3); assay type: functional; settings: time 9 day
# In short: (§4)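 Nude mice given ~1.5 million A549 cells subcutaneously. Once tumors reached ~40 mm3, groups of n = 6 received peptide at 1 or 5 mg/kg/day or PBS vehicle by tail-vein injection for 9 days. Tumor volume was tracked, and tumors were weighed at harvest.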
# [23] = test system: A549; test: Antitumor activity against human A549 cells xenografted in mouse assessed as reduction in tumor growth at 5 mg/kg, iv administered for 9 days measured every other day; assay type: functional; design: scale not given: the % may be the effect or the level left; settings: time 9 day; in short: as §4
# [24] = test system: A549; test: Antitumor activity against human A549 cells xenografted in mouse assessed as reduction in ERK phosphorylation at 1 to 5 mg/kg, iv administered for 9 days measured every other day by immunohistochemical staining method; assay type: functional, organism-based; settings: dose 1-5 mg/kg, time 9.0 day
# [25] = test system: DLD-1; test: Antiproliferative activity against human DLD-1 cells harboring KRAS G13D mutant incubated for 96 hrs by CellTiter-Glo2 assay; assay type: functional, cell-based; settings: DLD-1, 96 h; in short: as §3
compound,measurement,setting,value
C[C@@H](NC(=O)[C@H](Cc1ccccc1)NC(=O)[C@@H](CCCNC(=N)N)NC(=O)[C@H](CCCN)NC(=O)[C@@H]1CNC(=O)c2cc3cc(c2)C(=O)N[C@H](Cc2ccc4ccccc4c2)C(=O)N[C@@H](CO)C(=O)N[C@@H](CC(N)=O)C(=O)N[C@H](Cc2ccc4ccccc4c2)C(=O)N[C@@H](c2ccccc2)C(=O)N[C@@H](CCCCNC3=O)C(=O)N[C@H](Cc2ccccc2)C(=O)N[C@@H](CCC(N)=O)C(=O)N[C@H](CCCNC(=N)N)C(=O)N[C@@H](CCCNC(=N)N)C(=O)N1)C(N)=O ([d2Nal]SN[d2Nal][Phg]K[dF]Q[dR]R[Dap][Orn][dR]F[dA]-NH2; linker N-6-11 via Trimesoyl),Kd,[1],57 µM
same,Activity,[2],inactive
same,Activity,[3],inactive
same,Activity,[4],inactive
same,Drug uptake,[5],226%
same,Drug uptake,[6],Active
same,Drug uptake,[7],Active
same,Drug uptake,[8],Active
same,Drug uptake,[9],Active
same,Drug uptake,[10],Active
same,EC50,[11],0.5 µM
same,EC50,[12],≥ 20 µM
same,EC50,[13],≥ 20 µM
same,Activity,[14],3.13%
same,Activity,[15],0.226%
same,Activity,[16],55.1%
same,Activity,[17],1.14%
same,Activity,[18],15.4%
same,Activity,[19],4.11%
same,Activity,[20],80%
same,Activity,[21],inactive
same,Activity,[22],35 mm3
same,Activity,[23],100%
same,Activity,[24],Active
same,EC50,[25],4.9 µM
